Activity calls are given as the source filed them. The rule behind the calls is not given here.
Assays:
Pseudomonas aeruginosa [1] = assay: Inhibition of biofilm formation in multidrug resistant Pseudomonas aeruginosa 1129 at 10 uM relative to control; assay type: functional
Pseudomonas aeruginosa [2] = assay: Antibacterial activity against Pseudomonas aeruginosa infected in African green monkey Vero cells assessed as cell survival at 20 uM pretreated for 24 hrs followed by cell addition and measured 4 hrs post-infection by MTT assay (reference value: 41.5%); assay type: functional; conditions: time 28 hrs
Pseudomonas aeruginosa [3] = assay: Inhibition of biofilm formation in multidrug resistant Pseudomonas aeruginosa 1121 at 1.25 uM relative to control; assay type: functional
Pseudomonas aeruginosa [4] = assay: Inhibition of biofilm formation in multidrug resistant Pseudomonas aeruginosa 1121 at 2.5 uM relative to control; assay type: functional
Pseudomonas aeruginosa [5] = assay: Inhibition of biofilm formation in multidrug resistant Pseudomonas aeruginosa FB at 5 uM relative to control; assay type: functional
Pseudomonas aeruginosa [6] = assay: Inhibition of biofilm formation in multidrug resistant Pseudomonas aeruginosa FB at 10 uM relative to control; assay type: functional
Pseudomonas aeruginosa [7] = assay: Inhibition of biofilm formation in multidrug resistant Pseudomonas aeruginosa 1129 at 5 uM relative to control; assay type: functional
Pseudomonas aeruginosa [8] = assay: Antibiofilm activity against Pseudomonas aeruginosa PAO1 assessed as inhibition of biofilm formation after 24 hrs by SYTO 9/propidium iodide staining based confocal microscopic analysis; assay type: functional, organism-based; conditions: dose microM 1.25-20, time 24.0 hrs
In short: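 Biofilms were grown as in the crystal violet assay but on glass-bottom wells, with compound at 1.25–20 μM for 24 h at 37 °C against an untreated control. Wells were rinsed three times with PBS and stained for 15 min in the dark with 1 μM SYTO 9 and 10 μM propidium iodide. Confocal imaging used a 63× oil objective; triplicate.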

Pseudomonas aeruginosa [9] = assay: Inhibition of swarming motility of Pseudomonas aeruginosa PAO1 measured after 16 hrs; assay type: functional, organism-based; conditions: dose microM 1.25-20, time 16.0 hrs
In short: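 LB plates with 0.5% agar, 0.5% casamino acids and 0.5% glucose contained compound at 0–20 μM. Plates were dried 1 h, then 1 μL PAO1 (OD600 1) was spotted on the centre. Incubation was 16 h at 37 °C; three independent experiments.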

Pseudomonas aeruginosa [10] = assay: Antibiofilm activity against Pseudomonas aeruginosa PAO1 assessed as reduction in biofilm mass at 1.25 uM after 24 hrs by microtiter plate assay relative to control; assay type: functional; parameters: scale not given: the % may be the effect or the level left
In short: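 PAO1 (OD600 0.05) was cultured in ABTGC medium at 37 °C for 24 h with compound (1.25–20 μM for the dose series). Wells were PBS-washed three times, methanol-fixed for 30 min, air-dried, and stained with 0.1% crystal violet for 30 min. Stain was solubilized in 33% acetic acid and read at 570 nm. Compound stocks were […]. Run in triplicate.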

Pseudomonas aeruginosa [11] = assay: Inhibition of biofilm formation in multidrug resistant Pseudomonas aeruginosa 1167 at 10 uM relative to control; assay type: functional
[12] = test system: Pseudomonas aeruginosa PAO1; assay: Induction of iron chelation in Pseudomonas aeruginosa PAO1 assessed as increase in iron deficiency by measuring change in total ferric ion concentration at 10 uM by inductively coupled plasma mass spectrometry (reference value: 1.91 +/- 0.8 uM)
In short: (§1)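 PAO1 (OD600 0.05) was diluted 1:100 into ABTGC medium and grown 24 h at 37 °C with shaking, with compound; DFP at 20 μM was the reference. Pellets were washed twice in HEPES and lysed with lysozyme in 50 mM HEPES plus sonication for 30 min. Lysates were digested with 1 M nitric acid, centrifuged, and analysed by ICP-MS. Mean ± SD, triplicate.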

[13] = Inhibition of GFP (unknown origin) at 1.25 to 20 uM by measuring fluorescence intensity every 15 mins for 12 hrs by microtiter plate reader assay; conditions: dose microM 1.25-20, time 12.0 hrs
In short: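 PAO1-gfp, PAO1-lasB-gfp, PAO1-rhlA-gfp or PAO1-pqsA-gfp reporters were grown overnight in LB, then diluted in ABTGC medium to OD600 0.02, with compound at 1.25–20 μM. Controls were 0.1% DMSO and a blank. OD600 and GFP fluorescence (ex 485/em 535 nm) were read every 15 min for at least 12 h at 37 °C; triplicate.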

[14] = test system: Pseudomonas aeruginosa PAO1; assay: Induction of iron chelation in Pseudomonas aeruginosa PAO1 assessed as increase in iron deficiency by measuring change in total ferric ion concentration at 1.25 uM by inductively coupled plasma mass spectrometry (reference value: 1.91 +/- 0.8 uM); in short: as §1
Pseudomonas aeruginosa [15] = assay: Inhibition of biofilm formation in multidrug resistant Pseudomonas aeruginosa 1167 at 20 uM relative to control; assay type: functional
Pseudomonas aeruginosa [16] = assay: Inhibition of biofilm formation in multidrug resistant Pseudomonas aeruginosa 1167 at 1.25 uM relative to control; assay type: functional
Pseudomonas aeruginosa [17] = assay: Inhibition of biofilm formation in multidrug resistant Pseudomonas aeruginosa 1129 at 1.25 uM relative to control; assay type: functional
Pseudomonas aeruginosa [18] = assay: Inhibition of swimming motility of Pseudomonas aeruginosa PAO1 measured after 16 hrs; assay type: functional, organism-based; conditions: dose microM 1.25-20, time 16.0 hrs
In short: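 Compound (0–20 μM) was included in LB plates with 0.3% agar, 0.5% casamino acids and 0.5% glucose. Plates were dried 1 h, then 1 μL PAO1 (OD600 1) was placed at the plate bottom. Incubation was 16 h at 37 °C; three independent experiments.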

Pseudomonas aeruginosa [19] = assay: Inhibition of biofilm formation in multidrug resistant Pseudomonas aeruginosa 1167 at 2.5 uM relative to control; assay type: functional
Pseudomonas aeruginosa [20] = assay: Inhibition of biofilm formation in multidrug resistant Pseudomonas aeruginosa 1129 at 2.5 uM relative to control; assay type: functional
Pseudomonas aeruginosa [21] = assay: Antibacterial activity against Pseudomonas aeruginosa infected in human L02 assessed as cell survival at 20 uM pretreated for 24 hrs followed by cell addition and measured 4 hrs post-infection by MTT assay (reference value: 40.7%); assay type: functional; conditions: time 28 hrs
[22] = test system: Pseudomonas aeruginosa PAO1; assay: Induction of iron chelation in Pseudomonas aeruginosa PAO1 assessed as increase in intracellular pyochelin level at 1.25 to 20 uM in presence of 10 uM FeCl3 by fluorescence microplate reader assay; assay type: cell-based; conditions: dose microM 1.25-20

CCCCCCC(=O)NCc1c(O)c(=O)cc(C)n1C
inhibition at 10 µM (Pseudomonas aeruginosa [1]): 30.4% | survival at 20 µM (Pseudomonas aeruginosa [2]): 96.4% | inhibition at 1.25 µM (Pseudomonas aeruginosa [3]): 11.8% | inhibition at 2.5 µM (Pseudomonas aeruginosa [4]): 7.68% | inhibition at 5 µM (Pseudomonas aeruginosa [5]): 3.57% | inhibition at 10 µM (Pseudomonas aeruginosa [6]): 18.4% | inhibition at 5 µM (Pseudomonas aeruginosa [7]): 30.6% | Activity (Pseudomonas aeruginosa [8]): Dose-dependent effect | inhibition (Pseudomonas aeruginosa [9]): Dose-dependent effect | Activity (Pseudomonas aeruginosa [10]): >25% | inhibition at 10 µM (Pseudomonas aeruginosa [11]): 47.4% | Activity [12]: 0.97 µM | inhibition [13]: inactive | Activity [14]: 1.55 µM | inhibition at 20 µM (Pseudomonas aeruginosa [15]): 51.4% | inhibition at 1.25 µM (Pseudomonas aeruginosa [16]): 34.5% | inhibition at 1.25 µM (Pseudomonas aeruginosa [17]): 12.7% | inhibition (Pseudomonas aeruginosa [18]): Dose-dependent effect | inhibition at 2.5 µM (Pseudomonas aeruginosa [19]): 34.6% | inhibition at 2.5 µM (Pseudomonas aeruginosa [20]): 21.3% | survival at 20 µM (Pseudomonas aeruginosa [21]): 89.9% | Activity [22]: Active

Source: ChEMBL document CHEMBL4665779, “Novel 2-Substituted 3-Hydroxy-1,6-dimethylpyridin-4(1H)-ones as Dual-Acting Biofilm Inhibitors of Pseudomonas aeruginosa” (J Med Chem, 2020)
